In BindingDB's records for doi:10.1021/acs.jmedchem.8b00139 (University Park Nottingham, 2018):

Biological target: P2Y purinoceptor 2 (Homo sapiens, UniProt P41231)
Test: Displacement of (E)-2-((5-(7-Chloro-2-((3-((2-(6-(3-(5,5-difluoro-7,9-dimethyl-5H-5-lambda4,6-lambda4-dipyrrolo[1,2-c:2,1-f ][1,3,2]diazaborinin-3-yl)-propanamido)hexanamido)ethyl)amino)-3-oxopropyl)amino)-4Hbenzo[5,6]cyclohepta[1,2-d]thiazol-4-yl)-2-oxo-4-thioxo-3,4-dihydropyrimidin-1(2H)-yl)methyl)-N-(1H-tetrazol-5-yl)thiazole-4-carboxamide from human N-terminal NLuc-tagged P2Y2R expressed in human 1321N1 cells incubated for 1 hr by furimazine-based NanoBRET assay
Procedure, shortened: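 Competition binding in 1321N1 cells expressing N-terminal NanoLuc-hP2Y2R. The fluorescent tracer was used at 1 µM (or the bodipy A tracer at 100 nM) against increasing concentrations of unlabeled ligand. After furimazine addition the BRET signal was read and pKi estimated; mean ± SEM of separate experiments.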

Sequence of P2Y purinoceptor 2 (P41231 whole entry): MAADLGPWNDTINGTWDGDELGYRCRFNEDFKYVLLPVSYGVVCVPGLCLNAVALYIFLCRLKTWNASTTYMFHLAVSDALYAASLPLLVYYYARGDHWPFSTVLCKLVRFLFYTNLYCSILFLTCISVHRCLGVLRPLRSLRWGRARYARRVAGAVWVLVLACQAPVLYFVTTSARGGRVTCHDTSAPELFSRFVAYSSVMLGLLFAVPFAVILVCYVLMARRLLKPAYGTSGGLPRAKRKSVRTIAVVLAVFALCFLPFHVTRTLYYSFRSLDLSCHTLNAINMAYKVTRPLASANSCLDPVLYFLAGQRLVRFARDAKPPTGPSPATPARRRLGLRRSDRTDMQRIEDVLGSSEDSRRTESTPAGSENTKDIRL

Row | Ki | SMILES
1 | 5250 nM | CCOCCNc1nc2c(s1)C=Cc1cc(Cl)ccc1[C@@H]2c1cn(C)c(=O)[nH]c1=S
2 | 275 nM | CCOCCNc1nc2c(s1)C=Cc1cc(Cl)ccc1[C@H]2c1cn(C)c(=O)[nH]c1=S
